This note sets out measurements from ChEMBL document CHEMBL1152452, “Modifications incorporated in CpG motifs of oligodeoxynucleotides lead to antagonist activity of toll-like receptors 7 and 9” (2009).

Activity calls are given as the source filed them. The calls are words filed in the database; no cut-off is given here.

Experiment [1] relates to Mus musculus. The experiment can be described thus: Immunostimulatory activity in C57BL/6 mouse assessed as induction of MCP1 level in serum at 2 mg/kg, sc after 2 hrs by Luminex multiplex assay. The format is functional, organism-based. On the set-up: dose 2 mg/kg. The gist of the method: (§1)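 Female C57BL/6 mice, 5–6 weeks old, n = 3, received a single 2 mg/kg subcutaneous ODN injection in the right flank. Blood was taken by retro-orbital bleeding 2 h later. Naive mice served as baseline. Representative of three experiments.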

For the next experiment, the system named is J774. Description: Activation of NF-kappaB in mouse J774 cells at 2.5 ug/ml after 1 hr by EMSA. In kind it is cell-based. The gist of the method: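 Murine J774 macrophages in DMEM with 10% FBS and antibiotics, plated at 5×10^6 cells/well. ODNs were given alone or together for 1 h. For inhibition, the agonist ODN at 0.5 μg/mL was co-incubated with the modified ODN at 2.5 μg/mL. Nuclear extracts were resolved by EMSA on native polyacrylamide gels and read by autoradiography.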

For a further experiment, the system named is Splenocyte. The experiment can be described thus: Immunostimulatory activity in C57BL/6 mouse splenocytes assessed as induction of IL6 secretion at 2 to 10 ug/ml after 24 hrs by sandwich ELISA. The format is functional, cell-based. The gist of the method:
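C57BL/6 splenocytes (mice 5–8 weeks) at 5 × 10^6 cells/mL in RPMI complete medium. ODNs dissolved in PBS were added and the cells incubated at 37 °C for 24 h. Supernatant IL-12 or IL-6 was measured by sandwich ELISA. Runs were done two or three times, in duplicate per concentration.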
(In general: An ELISA detects its analyte on a solid surface through an enzyme-linked reagent.)

Experiment [2] concerns the target T1, Toll-like receptor 9 (Mus musculus) (UniProt Q9EQU3).
T1 sequence (whole entry): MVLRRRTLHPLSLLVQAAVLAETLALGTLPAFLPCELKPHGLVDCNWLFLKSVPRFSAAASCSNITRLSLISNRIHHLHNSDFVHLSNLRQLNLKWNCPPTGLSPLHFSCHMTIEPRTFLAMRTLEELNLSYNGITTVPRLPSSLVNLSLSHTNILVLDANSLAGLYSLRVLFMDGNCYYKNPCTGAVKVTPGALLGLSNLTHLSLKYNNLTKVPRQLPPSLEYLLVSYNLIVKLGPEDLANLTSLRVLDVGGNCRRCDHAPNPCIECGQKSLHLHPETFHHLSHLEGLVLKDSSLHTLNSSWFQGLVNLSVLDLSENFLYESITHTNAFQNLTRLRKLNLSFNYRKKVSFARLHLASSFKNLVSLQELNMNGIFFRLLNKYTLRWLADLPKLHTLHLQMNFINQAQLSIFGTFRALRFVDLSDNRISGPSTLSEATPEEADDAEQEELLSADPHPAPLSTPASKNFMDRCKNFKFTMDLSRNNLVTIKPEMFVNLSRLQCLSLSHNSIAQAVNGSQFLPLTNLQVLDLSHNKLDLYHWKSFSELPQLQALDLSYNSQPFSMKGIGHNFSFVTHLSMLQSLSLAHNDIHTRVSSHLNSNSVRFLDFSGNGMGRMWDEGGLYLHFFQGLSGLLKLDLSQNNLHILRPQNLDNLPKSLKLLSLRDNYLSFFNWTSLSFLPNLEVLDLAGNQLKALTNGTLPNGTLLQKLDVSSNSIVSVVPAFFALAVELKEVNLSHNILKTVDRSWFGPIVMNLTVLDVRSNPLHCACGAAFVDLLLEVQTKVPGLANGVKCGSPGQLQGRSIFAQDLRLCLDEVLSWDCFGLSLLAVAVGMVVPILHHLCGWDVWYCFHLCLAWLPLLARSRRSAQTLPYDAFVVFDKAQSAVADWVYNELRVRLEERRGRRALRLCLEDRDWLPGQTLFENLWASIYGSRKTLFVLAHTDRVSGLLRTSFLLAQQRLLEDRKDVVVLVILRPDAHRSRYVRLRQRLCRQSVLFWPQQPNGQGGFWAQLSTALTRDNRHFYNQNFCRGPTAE
The experiment can be described thus: Activation of mouse TLR9 expressed in HEK293 cells assessed as NF-kappaB level at 1 ug/mL after 18 hrs by reporter gene assay. The format is cell-based. The procedure, abridged:
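HEK293 cells stably expressing mouse TLR9 were transiently transfected with a SEAP reporter for 6 h, then stimulated with ODN at 0.1, 0.3 or 1 μg/mL for 18 h. Reporter expression is given as fold change in NF-κB activity over medium. Representative of two independent experiments.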
On the technique in general: A reporter such as luciferase makes a cellular process visible.

The subject of experiment [3] is Mus musculus. Description: Immunostimulatory activity in C57BL/6 mouse assessed as inhibition of 5'-CTATCTGACGTTCTCTGT-3'-induced IL12 production in serum at 2 mg/kg, sc administered 24 hrs prior to 5'-CTATCTGACGTTCTCTGT-3' challenge measured after 2 hrs by sandwich ELISA. In kind it is functional. Particulars: C57BL/6, sc, route subcutaneous. The gist of the method:
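C57BL/6 mice were pretreated sc in the right flank with 2, 5 or 10 mg/kg ODN. After 24 h, the TLR9 agonist ODN was given at 0.5 mg/kg sc in the left flank. Serum IL-12 was measured by ELISA 2 h later. Representative of two experiments.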

Experiment [4] relates to Mus musculus. The experiment can be described thus: Immunostimulatory activity in C57BL/6 mouse assessed as induction of MIP-1alpha level in serum at 2 mg/kg, sc after 2 hrs by Luminex multiplex assay. On the set-up: dose 2 mg/kg. In kind it is functional, organism-based. The gist of the method: as §1
Experiment [5] deals with Mus musculus. The experiment can be described thus: Immunostimulatory activity in C57BL/6 mouse assessed as induction of IL10 level in serum at 2 mg/kg, sc after 2 hrs by Luminex multiplex assay. In kind it is functional, organism-based. On the set-up: dose 2 mg/kg. The procedure, abridged: as §1
The test system of experiment [6] is Mus musculus. The experiment can be described thus: Immunostimulatory activity in C57BL/6 mouse assessed as induction of KC level in serum at 2 mg/kg, sc after 2 hrs by Luminex multiplex assay. On the set-up: dose 2 mg/kg. The format is functional, organism-based. The procedure, abridged:
as §1

The subject of experiment [7] is Mus musculus. The experiment can be described thus: Immunostimulatory activity in C57BL/6 mouse assessed as induction of IL12 level in serum at 2 mg/kg, sc after 2 hrs by sandwich ELISA. The format is functional, organism-based. On the set-up: dose 2 mg/kg. The procedure, abridged: as §1

As usually defined, the inhibition in vivo is the change of the read-out against control, counted positive when it falls. Consider `Cc1cn([C@@H]2O[C@H](COP(=O)(S)O[C@H]3C[C@H](n4ccc(N)nc4=O)O[C@@H]3COP(=O)(S)O[C@H]3C[C@H](n4cc(C)c(=O)[nH]c4=O)O[C@@H]3COP(=O)(S)O[C@H]3C[C@H](n4ccc(N)nc4=O)O[C@@H]3COP(=O)(S)O[C@H]3C[C@H](n4cc(C)c(=O)[nH]c4=O)O[C@@H]3COP(=O)(S)O[C@H]3C[C@H](n4cc(C)c(=O)[nH]c4=O)O[C@@H]3COP(=O)(S)O[C@H]3C[C@H](n4cnc5c(=O)[nH]c(N)nc54)O[C@@H]3COP(=O)(S)O[C@H]3C[C@H](n4ccc(N)nc4=O)O[C@@H]3COP(=O)(S)O[C@H]3C[C@H](n4cnc5c(N)ncnc54)O[C@@H]3COP(=O)(S)O[C@H]3C[C@H](n4cnc5c(=O)[nH]c(N)nc54)O[C@@H]3COP(=O)(S)O[C@H]3C[C@H](n4cc(C)c(=O)[nH]c4=O)O[C@@H]3COP(=O)(S)O[C@H]3C[C@H](n4ccc(N)nc4=O)O[C@@H]3COP(=O)(S)O[C@H]3C[C@H](n4cc(C)c(=O)[nH]c4=O)O[C@@H]3COP(=O)(S)O[C@H]3C[C@H](n4cnc5c(N)ncnc54)O[C@@H]3COP(=O)(S)O[C@H]3C[C@H](n4cc(C)c(=O)[nH]c4=O)O[C@@H]3COP(=O)(S)O[C@@H]3C[C@@H](n4ccc(N)nc4=O)O[C@H]3CO)[C@@H](OP(=O)(S)OC[C@H]3O[C@@H](n4cnc5c(=O)[nH]c(N)nc54)C[C@@H]3OP(=O)(S)OC[C@H]3O[C@@H](n4cc(C)c(=O)[nH]c4=O)C[C@@H]3O)[C@H]2O)c(=O)[nH]c1=O` (stereo partly drawn), for which the outcome (in the experiment with Mus musculus [1]; with J774; in experiment [2]; in the experiment with Mus musculus [4]; in the experiment with Mus musculus [5]; with Mus musculus [6]) was inactive. Besides, in the experiment with Mus musculus [7], the result was inactive. In addition, in the experiment on Splenocyte, the result was Active. Besides, the inhibition in vivo at 2 mg/kg in the experiment with Mus musculus [3] came to 50%.

Take `CO[C@@H]1[C@H](OP(=O)(S)OC[C@H]2O[C@@H](n3cc(C)c(=O)[nH]c3=O)C[C@@H]2OP(=O)(S)OC[C@H]2O[C@@H](n3cc(C)c(=O)[nH]c3=O)C[C@@H]2OP(=O)(S)OC[C@H]2O[C@@H](n3ccc(N)nc3=O)C[C@@H]2OP(=O)(S)OC[C@H]2O[C@@H](n3cc(C)c(=O)[nH]c3=O)C[C@@H]2OP(=O)(S)OC[C@H]2O[C@@H](n3ccc(N)nc3=O)C[C@@H]2OP(=O)(S)OC[C@H]2O[C@@H](n3cc(C)c(=O)[nH]c3=O)C[C@@H]2OP(=O)(S)OC[C@H]2O[C@@H](n3cnc4c(=O)[nH]c(N)nc43)C[C@@H]2OP(=O)(S)OC[C@H]2O[C@@H](n3cc(C)c(=O)[nH]c3=O)C[C@@H]2O)[C@@H](COP(=O)(S)O[C@H]2C[C@H](n3ccc(N)nc3=O)O[C@@H]2COP(=O)(S)O[C@H]2C[C@H](n3cnc4c(N)ncnc43)O[C@@H]2COP(=O)(S)O[C@H]2C[C@H](n3cnc4c(=O)[nH]c(N)nc43)O[C@@H]2COP(=O)(S)O[C@H]2C[C@H](n3cc(C)c(=O)[nH]c3=O)O[C@@H]2COP(=O)(S)O[C@H]2C[C@H](n3ccc(N)nc3=O)O[C@@H]2COP(=O)(S)O[C@H]2C[C@H](n3cc(C)c(=O)[nH]c3=O)O[C@@H]2COP(=O)(S)O[C@H]2C[C@H](n3cnc4c(N)ncnc43)O[C@@H]2COP(=O)(S)O[C@H]2C[C@H](n3cc(C)c(=O)[nH]c3=O)O[C@@H]2COP(=O)(S)O[C@H]2C[C@H](n3ccc(N)nc3=O)O[C@@H]2CO)O[C@H]1n1cnc2c(=O)[nH]c(N)nc21` (stereo partly drawn): the outcome (in the experiment on Mus musculus [1]; with J774; in [2]; with Mus musculus [4]; in the experiment on Mus musculus [5]; with Mus musculus [6]) was inactive. Moreover, the outcome in the experiment on Mus musculus [7] was inactive. Besides, the outcome in the experiment on Splenocyte was Active. Also, the inhibition in vivo at 2 mg/kg in the experiment on Mus musculus [3] stood at 50%.
